Measurements of several laboratories.
Lines come from different studies, so protocols differ.
Target: Dual specificity mitogen-activated protein kinase kinase 5 (MAP2K5, Homo sapiens, UniProt Q13163)
One construct used (Q13163 1-448): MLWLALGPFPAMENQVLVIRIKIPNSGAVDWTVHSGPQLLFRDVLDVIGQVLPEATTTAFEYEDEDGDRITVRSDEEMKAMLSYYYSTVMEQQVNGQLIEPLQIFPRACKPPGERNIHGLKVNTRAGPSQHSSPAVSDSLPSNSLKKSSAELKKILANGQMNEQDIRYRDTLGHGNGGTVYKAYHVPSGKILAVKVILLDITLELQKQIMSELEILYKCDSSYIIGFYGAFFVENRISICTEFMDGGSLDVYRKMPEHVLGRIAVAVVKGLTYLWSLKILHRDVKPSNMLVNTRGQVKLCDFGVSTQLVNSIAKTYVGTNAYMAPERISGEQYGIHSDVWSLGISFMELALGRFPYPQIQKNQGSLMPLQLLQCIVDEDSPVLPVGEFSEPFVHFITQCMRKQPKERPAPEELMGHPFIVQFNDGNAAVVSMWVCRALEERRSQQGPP

CC(C)(C)c1nc(-c2cccc(NS(=O)(=O)c3c(F)cccc3F)c2F)c(-c2ccnc(N)n2)s1 — remaining activity (enzyme activity, inhibitor, radiometric; 1 µM): 90%
Cc1ccc(C(=O)Nc2ccc(CN3CCN(C)CC3)c(C(F)(F)F)c2)cc1C#Cc1cnc2cccnn12 — remaining activity (enzyme activity, inhibitor; 23.5 nM): 2.4%
CCCCNc1ncc2c(-c3ccc(F)cc3)nn(C[C@H]3CC[C@H](N)CC3)c2n1 — inhibition (target engagement in cells, inhibitor, chemoproteomics; 20 mM): 83%
CC1=C(C#N)C(c2ccc3c(c2)c(NC(=O)c2ccccc2C)nn3C)C(C#N)=C(C)N1 — remaining binding (cell-free assay, competition with immobilised ligand; 1 µM): 79%
Cc1sc(C(=O)NC2COC2)cc1-n1cc(NC(=O)Nc2c(F)cccc2Cl)cn1 — remaining activity (enzyme activity, inhibitor; 10 µM): 96.8%
COc1cccc2c(NCc3ccccc3)nc(-n3c(N)nc4ccccc43)nc12 — inhibition (target engagement in cells, inhibitor, chemoproteomics; 20 mM): 6.7%
CC(C)(C)c1nc2c(s1)c1nc(N)ncc1c1ccc(NS(=O)(=O)c3c(F)cccc3F)c(F)c12 — remaining activity (enzyme activity, inhibitor, radiometric; 1 µM): 80%
Nc1ncnc2occ(-c3ccc(NC(=O)Nc4cc(C(F)(F)F)ccc4F)cc3)c12 — remaining signal (cell-free assay, inhibitor; 20 µM): 0.15%
O=C(Nc1cnn(-c2csc(C(=O)NC3COC3)c2)c1)Nc1ccccc1Cl — remaining activity (enzyme activity, inhibitor; 5 µM): 98.2%
CC(C)(O)c1cncc(-c2nc3ccc(F)cc3n2C2CC2)c1 — remaining binding (cell-free assay, competition with immobilised ligand; 1 µM): 100%
